Results on ten compounds are retold here after ChEMBL document CHEMBL1144774, “Vasorelaxing alkaloids and flavonoids from Cassytha filiformis” (J Nat Prod, 2008).

For this assay, the system named is Aorta. The assay is described as follows: Vasorelaxation activity in Sprague-Dawley rat aortic assessed as inhibition of phenylephrin-induced contraction. The format is functional, tissue-based. An outline of the steps:
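Endothelium-intact aortic rings from adult male rats (280–320 g) held isometrically at 1.8 g passive tension for 60 min; endothelium confirmed by >98% relaxation to acetylcholine (3 µM). Tonic contraction to phenylephrine (0.3 µM) set as 100%. Compound added cumulatively, 0.01–100 µM, one curve per ring. IC50 taken from percent-relaxation curves; mean ± SE of n independent experiments.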

What is called IC50 is the concentration that inhibits the measured activity by half.

Take `COc1ccc2c(c1C(=O)O)-c1c3c(c(OC)c4c1[C@H](C2)NCC4)OCO3` [CASSYTHIC ACID]: the IC50 came out at 2.48 µM.
The figure for `COc1ccc2c(c1OC)-c1c3c(c(OC)c4c1[C@H](C2)NCC4)OCO3` is 16.5 µM.
The figure for `COc1cc2c(cc1O)C(=O)c1nccc3c(OC)c4c(c-2c13)OCO4` [ISOFILIFORMINE] is 32 µM; for `COc1cc2c(cc1OC)-c1c3c(cc4c1[C@H](C2)N(C)CC4)OCO3` [DICENTRINE] it is 0.08 µM; for `COc1cc2c(cc1O)C[C@@H]1NCCc3c(OC)c4c(c-2c31)OCO4` [CASSYTHINE] it is 0.09 µM.
Turning to `CN1CCc2cc3c(c4c2[C@@H]1Cc1cc2c(cc1-4)OCO2)OCO3` [NEOLITSINE], the half-inhibitory concentration (IC50) was found to be 0.29 µM.
The figure for `COC1=C[C@@]23CCN(C)[C@@H](Cc4cc(OC)c(OC)cc42)C3=CC1=O` is 28.9 µM; for `COc1cc(-c2oc3cc(O)cc(O)c3c(=O)c2O[C@@H]2O[C@H](CO)[C@@H](O)[C@H](O)[C@H]2O)ccc1O` it is 23.6 µM.
As for `COc1cc(-c2oc3cc(O)cc(O)c3c(=O)c2O[C@@H]2O[C@H](CO[C@@H]3O[C@@H](C)[C@H](O)[C@@H](O)[C@H]3O)[C@@H](O)[C@H](O)[C@H]2O)ccc1O` [NARCISSIN], the IC50 came out at 16.8 µM.
Next, `COC1=C[C@@]23CCN(C)[C@@H](Cc4ccc(OC)c(O)c42)C3=CC1=O`: 32.8 µM.
